ChEMBL document CHEMBL1667772 (Bioorg Med Chem Lett, 2011)
The source made the active and inactive calls. The rule behind the calls is not given here.

What was measured:
[1] = molecular target: T1, Bifunctional epoxide hydrolase 2 (Homo sapiens, UniProt P34913); assay: Inhibition of human soluble epoxide hydrolase
T1 sequence (P34913 whole entry): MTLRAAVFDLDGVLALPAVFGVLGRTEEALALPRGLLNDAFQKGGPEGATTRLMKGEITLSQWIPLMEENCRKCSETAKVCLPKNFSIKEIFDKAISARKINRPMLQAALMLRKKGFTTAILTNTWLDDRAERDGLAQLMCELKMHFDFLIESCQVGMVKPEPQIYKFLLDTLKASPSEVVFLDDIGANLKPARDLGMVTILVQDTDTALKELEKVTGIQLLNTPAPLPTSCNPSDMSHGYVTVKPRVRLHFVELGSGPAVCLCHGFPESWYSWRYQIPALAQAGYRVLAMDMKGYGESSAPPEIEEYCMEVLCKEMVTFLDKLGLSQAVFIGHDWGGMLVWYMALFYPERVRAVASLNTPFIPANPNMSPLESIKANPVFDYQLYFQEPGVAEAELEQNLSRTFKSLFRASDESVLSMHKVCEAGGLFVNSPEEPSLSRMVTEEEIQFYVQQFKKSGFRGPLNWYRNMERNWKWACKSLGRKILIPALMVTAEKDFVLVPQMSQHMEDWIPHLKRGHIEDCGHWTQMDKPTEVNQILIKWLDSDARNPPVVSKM

[2] = molecular target: T1, Bifunctional epoxide hydrolase 2; type: cell-based, HUVEC
[3] = molecular target: Voltage-gated inwardly rectifying potassium channel KCNH2 (Homo sapiens, UniProt Q12809); assay: Inhibition of human ERG by patch clamp analysis
In short: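 hERG inhibition measured by high-throughput patch clamp; percent inhibition at 30 µM.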

[4] = AUC (24 hrs) in rat at 10 mg/kg, po; type: ADME, organism-based; parameters: time < 24 hr, dose 10 mg/kg, route oral; conditions: plasma
Cytochrome P450 1A2 = molecular target: T2, Cytochrome P450 1A2 (Homo sapiens, UniProt P05177); assay: Inhibition of CYP1A2; type: ADME
T2 sequence (P05177 whole entry): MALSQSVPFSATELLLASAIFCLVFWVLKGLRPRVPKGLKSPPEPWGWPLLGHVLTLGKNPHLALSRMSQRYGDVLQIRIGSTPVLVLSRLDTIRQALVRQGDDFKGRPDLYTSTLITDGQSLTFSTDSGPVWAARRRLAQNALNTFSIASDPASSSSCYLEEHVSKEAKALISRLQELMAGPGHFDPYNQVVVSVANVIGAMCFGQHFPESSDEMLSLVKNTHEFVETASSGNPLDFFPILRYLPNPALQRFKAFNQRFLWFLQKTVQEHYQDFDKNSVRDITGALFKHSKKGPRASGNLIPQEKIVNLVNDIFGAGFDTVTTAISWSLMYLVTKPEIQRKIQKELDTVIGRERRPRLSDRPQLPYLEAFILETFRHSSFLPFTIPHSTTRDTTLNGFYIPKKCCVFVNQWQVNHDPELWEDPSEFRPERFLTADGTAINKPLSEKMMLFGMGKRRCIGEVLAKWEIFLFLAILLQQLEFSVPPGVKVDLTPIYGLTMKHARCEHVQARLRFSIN

Cytochrome P450 2B6 = molecular target: T3, Cytochrome P450 2B6 (Homo sapiens, UniProt P20813); assay: Inhibition of CYP2B6; type: ADME
T3 sequence (P20813 whole entry): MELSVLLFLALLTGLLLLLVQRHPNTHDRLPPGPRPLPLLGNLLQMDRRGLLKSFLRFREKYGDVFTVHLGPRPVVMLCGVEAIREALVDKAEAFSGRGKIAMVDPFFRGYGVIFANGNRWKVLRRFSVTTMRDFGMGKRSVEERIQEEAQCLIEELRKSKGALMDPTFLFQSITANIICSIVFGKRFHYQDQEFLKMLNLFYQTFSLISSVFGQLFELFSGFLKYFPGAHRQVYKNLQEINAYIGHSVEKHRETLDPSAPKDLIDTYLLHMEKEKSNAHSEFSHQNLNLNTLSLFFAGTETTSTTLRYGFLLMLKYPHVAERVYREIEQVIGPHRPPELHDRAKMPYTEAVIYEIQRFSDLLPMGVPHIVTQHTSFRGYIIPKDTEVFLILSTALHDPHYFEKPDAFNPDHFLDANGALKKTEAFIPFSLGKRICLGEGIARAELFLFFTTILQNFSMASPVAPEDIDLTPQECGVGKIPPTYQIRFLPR

Cytochrome P450 2C9 = Cytochrome P450 2C9 (Homo sapiens, UniProt P11712); assay: Inhibition of CYP2C9; type: ADME
Cytochrome P450 2C19 = Cytochrome P450 2C19 (Homo sapiens, UniProt P33261); assay: Inhibition of CYP2C19; type: ADME
Cytochrome P450 3A4 = Cytochrome P450 3A4 (Homo sapiens, UniProt P08684); assay: Inhibition of CYP3A4; type: ADME
[5] = Oral bioavailability in cynomolgus monkey; type: ADME, organism-based, Macaca fascicularis; conditions: in vivo
[6] = Oral bioavailability in rat; type: ADME, organism-based; conditions: in vivo
Rattus norvegicus [7] = assay: Antihypertensive activity against spontaneously hypertensive rat assessed as decrease in mean blood pressure at 100 mg/kg, po; type: functional, organism-based; parameters: dose 100 mg/kg
Mus musculus [8] = assay: Antidiabetic activity in diet induced obese mouse assessed as reduction in maximal glucose excursion at 100 mg/kg, po BID for 4 weeks; type: functional, organism-based; parameters: dose 100 mg/kg
In short: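 Male C57BL/6 mice fed 45% fat diet plus high fructose corn syrup (0.42 kcal/mL) for 6 weeks beforehand and throughout. Oral gavage BID for 12 weeks. After 4 weeks, intraperitoneal glucose 2 g/kg given 4 h post-dose.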

Rattus norvegicus [9] = assay: Antihypertensive activity against AngII-induced hypertension in telemetered rat assessed as decrease in systolic blood pressure at 50 mg/kg, po; conditions: Artery, read-out: INH
Rattus norvegicus [10] = assay: Antihypertensive activity against AngII-induced hypertension in telemetered rat assessed as decrease in diastolic blood pressure at 50 mg/kg, po; type: functional, organism-based; parameters: dose 50 mg/kg; conditions: Artery
In short: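 Sprague–Dawley rats made hypertensive by continuous AngII infusion, 65 ng/min. Dosed orally twice daily as a suspension in 0.5% carboxymethylcellulose, 0.1% Tween 80. Systolic and diastolic pressure recorded continuously by telemetry and compared against vehicle control.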

Mus musculus [11] = assay: Inhibition of soluble epoxide hydrolase in diet induced obese mouse assessed as inhibition of EET hydrolysis at 100 mg/kg, po BID for 12 weeks measured 7 hrs post last dose

Chain of Voltage-gated inwardly rectifying potassium channel KCNH2 (Q12809 whole entry): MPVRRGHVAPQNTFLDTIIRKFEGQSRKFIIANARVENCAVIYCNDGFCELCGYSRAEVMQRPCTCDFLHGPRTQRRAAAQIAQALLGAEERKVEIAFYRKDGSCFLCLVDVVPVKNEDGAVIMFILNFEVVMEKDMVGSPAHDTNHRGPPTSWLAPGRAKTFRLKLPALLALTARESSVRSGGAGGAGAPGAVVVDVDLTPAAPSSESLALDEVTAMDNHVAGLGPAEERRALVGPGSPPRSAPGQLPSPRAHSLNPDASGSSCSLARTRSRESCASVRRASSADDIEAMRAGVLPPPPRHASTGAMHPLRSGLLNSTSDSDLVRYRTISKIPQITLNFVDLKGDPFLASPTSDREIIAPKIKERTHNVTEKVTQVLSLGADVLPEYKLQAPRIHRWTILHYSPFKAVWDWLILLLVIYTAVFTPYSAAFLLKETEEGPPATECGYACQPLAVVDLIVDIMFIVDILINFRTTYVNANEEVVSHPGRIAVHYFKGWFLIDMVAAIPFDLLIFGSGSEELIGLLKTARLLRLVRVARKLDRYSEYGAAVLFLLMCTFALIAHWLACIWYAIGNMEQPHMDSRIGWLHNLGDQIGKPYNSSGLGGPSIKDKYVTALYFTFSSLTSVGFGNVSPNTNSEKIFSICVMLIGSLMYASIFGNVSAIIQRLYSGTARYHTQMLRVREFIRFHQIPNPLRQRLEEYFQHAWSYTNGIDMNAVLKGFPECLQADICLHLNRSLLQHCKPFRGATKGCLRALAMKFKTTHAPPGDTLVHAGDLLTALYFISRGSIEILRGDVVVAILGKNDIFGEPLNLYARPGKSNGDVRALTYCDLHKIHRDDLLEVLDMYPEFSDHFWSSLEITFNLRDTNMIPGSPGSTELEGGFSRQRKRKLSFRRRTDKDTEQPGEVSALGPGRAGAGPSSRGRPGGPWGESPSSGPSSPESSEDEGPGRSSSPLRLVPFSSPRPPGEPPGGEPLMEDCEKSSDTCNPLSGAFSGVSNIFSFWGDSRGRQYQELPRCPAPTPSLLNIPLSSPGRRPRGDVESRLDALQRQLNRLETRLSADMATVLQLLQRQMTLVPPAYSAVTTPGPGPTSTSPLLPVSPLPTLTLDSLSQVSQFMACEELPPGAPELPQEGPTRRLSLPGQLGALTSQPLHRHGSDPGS
Chain of Cytochrome P450 3A4 (P08684 whole entry): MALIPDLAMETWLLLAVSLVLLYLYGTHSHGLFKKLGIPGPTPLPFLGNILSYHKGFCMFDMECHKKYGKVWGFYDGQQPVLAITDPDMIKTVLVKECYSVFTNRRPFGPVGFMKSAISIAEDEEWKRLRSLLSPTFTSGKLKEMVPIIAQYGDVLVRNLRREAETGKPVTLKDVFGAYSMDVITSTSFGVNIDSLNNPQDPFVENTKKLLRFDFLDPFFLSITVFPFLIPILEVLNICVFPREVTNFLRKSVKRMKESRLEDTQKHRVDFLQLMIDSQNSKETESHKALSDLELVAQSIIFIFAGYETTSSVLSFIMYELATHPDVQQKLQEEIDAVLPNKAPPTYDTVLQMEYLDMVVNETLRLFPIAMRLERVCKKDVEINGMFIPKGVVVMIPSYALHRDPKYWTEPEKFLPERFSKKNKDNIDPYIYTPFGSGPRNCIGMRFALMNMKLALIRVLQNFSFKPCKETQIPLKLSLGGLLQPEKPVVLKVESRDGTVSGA
Chain of Cytochrome P450 2C9 (P11712 whole entry): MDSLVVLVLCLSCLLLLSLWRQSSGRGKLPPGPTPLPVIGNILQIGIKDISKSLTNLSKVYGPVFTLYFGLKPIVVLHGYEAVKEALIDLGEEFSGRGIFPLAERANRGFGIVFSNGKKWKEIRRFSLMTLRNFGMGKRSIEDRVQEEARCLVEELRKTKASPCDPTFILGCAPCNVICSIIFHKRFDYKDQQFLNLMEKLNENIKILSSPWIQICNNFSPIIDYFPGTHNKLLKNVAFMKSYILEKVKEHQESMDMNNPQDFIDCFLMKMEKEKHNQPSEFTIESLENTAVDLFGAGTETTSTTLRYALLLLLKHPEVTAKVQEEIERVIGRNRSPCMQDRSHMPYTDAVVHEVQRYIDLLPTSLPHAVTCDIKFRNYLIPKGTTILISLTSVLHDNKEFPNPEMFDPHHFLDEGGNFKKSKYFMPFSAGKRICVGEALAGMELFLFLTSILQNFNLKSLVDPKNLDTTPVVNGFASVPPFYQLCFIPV
Chain of Cytochrome P450 2C19 (P33261 whole entry): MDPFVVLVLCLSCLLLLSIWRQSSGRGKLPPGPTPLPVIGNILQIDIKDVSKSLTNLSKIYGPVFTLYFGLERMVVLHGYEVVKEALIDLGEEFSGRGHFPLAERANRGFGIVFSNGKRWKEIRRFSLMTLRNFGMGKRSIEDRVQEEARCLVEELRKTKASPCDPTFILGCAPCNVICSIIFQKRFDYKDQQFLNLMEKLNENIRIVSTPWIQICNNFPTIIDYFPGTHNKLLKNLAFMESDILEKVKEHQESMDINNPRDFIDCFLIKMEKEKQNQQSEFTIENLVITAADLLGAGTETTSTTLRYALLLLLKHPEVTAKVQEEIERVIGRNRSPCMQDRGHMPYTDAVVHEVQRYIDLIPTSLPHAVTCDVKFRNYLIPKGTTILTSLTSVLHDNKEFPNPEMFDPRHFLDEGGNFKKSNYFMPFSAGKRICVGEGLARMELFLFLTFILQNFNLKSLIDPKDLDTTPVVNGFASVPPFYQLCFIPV

| SMILES | IC50 [1] | IC50 [2] | inhibition (INH) [3] | AUC at 24 h [4] | also measured |
| --- | --- | --- | --- | --- | --- |
| CC(=O)N1CCC(NC(=O)NC2CCC(C(C)(C)C)CC2)CC1 (stereo not given) | 13 nM | 270 nM | 7% | 1780 ng·h/mL |  |
| CS(=O)(=O)N1CCC(NC(=O)NC23CC4CC(CC(C4)C2)C3)CC1 | 1.9 nM | 3.9 nM | -2.8% | 640 ng·h/mL |  |
| CC(=O)N1CCC(NC(=O)NC2CCCCC2)CC1 | 29 nM |  |  |  |  |
| CC(=O)N1CCC(NC(=O)NC23CC4CC(CC(C4)C2)C3)CC1 [AR9281] |  |  | < 8% | 720 ng·h/mL | inhibition (INH) (Cytochrome P450 1A2): Not Active; inhibition (INH) (Cytochrome P450 2B6): Not Active; inhibition (INH) (Cytochrome P450 2C9): Not Active; inhibition (INH) (Cytochrome P450 2C19): Not Active; inhibition (INH) (Cytochrome P450 3A4): Not Active; bioavailability [5]: 25%; bioavailability [6]: 100%; Activity (Rattus norvegicus [7]): inactive; Activity (Mus musculus [8]): Active; inhibition in vivo at 50 mg/kg (Rattus norvegicus [9]): 8%; Activity (Rattus norvegicus [10]): Active; Activity (Mus musculus [11]): Active |
| CC(C)S(=O)(=O)N1CCC(NC(=O)Nc2ccc(C(F)(F)F)cc2)CC1 |  |  | 13% | 5890 ng·h/mL |  |
| CC(=O)N1CCC(NC(=O)NC2CCCCCC2)CC1 | 0.8 nM | 27 nM | 9% | 7840 ng·h/mL |  |
| CC(=O)N1CCC(NC(=O)NC23CC4CC(F)(CC(F)(C4)C2)C3)CC1 | 58 nM |  |  |  |  |
| O=C(Nc1ccc(OC(F)(F)F)cc1)NC1CCN(C(=O)c2cccnc2)CC1 |  | 6.7 nM | 57% | 11300 ng·h/mL |  |
| CC(=O)N1CCC(NC(=O)Nc2cccc(C(F)(F)F)c2)CC1 |  | 226 nM | 10% | 19600 ng·h/mL |  |
| CC(C)S(=O)(=O)N1CCC(NC(=O)Nc2ccc(OC(F)(F)F)cc2)CC1 |  | 64 nM | 11% | 7300 ng·h/mL |  |
| CC(=O)N1CCC(NC(=O)Nc2ccc(C(F)(F)F)cc2)CC1 |  |  |  | 13100 ng·h/mL |  |
| CC(=O)N1CCC(NC(=O)NC2CC3(C)CCC2CC3)CC1 (stereo not given) | 25 nM | 300 nM |  | 1480 ng·h/mL |  |
| CS(=O)(=O)N1CCC(NC(=O)Nc2ccc(C(F)(F)F)cc2)CC1 |  |  |  | 6850 ng·h/mL |  |
| CC(=O)N1CCC(NC(=O)NC2CCC(F)(F)CC2)CC1 | 185 nM |  |  |  |  |
| CC(=O)N1CCC(NC(=O)NC2CCC(C)(C)CC2)CC1 | 6 nM | 38 nM | 0.8% |  |  |
| CC(=O)N1CCC(NC(=O)NC23CC4(F)CC(F)(CC(F)(C4)C2)C3)CC1 | 120 nM |  |  |  |  |
| O=C(NC1CCCCC1)NC1CCN(C(=O)c2ccccn2)CC1 | 6.4 nM | 67 nM | 3.4% | 8320 ng·h/mL |  |
| CC(=O)N1CCC(NC(=O)NC2C3CCC2CC3)CC1 (stereo not given) | 14 nM | 120 nM |  |  |  |
